The record followed here is ChEMBL document CHEMBL4765378, “Discovery of simplified benzazole fragments derived from the marine benzosceptrin B as necroptosis inhibitors involving the receptor interacting protein Kinase-1” (Eur J Med Chem, 2020).

For data set [1], the target named is Receptor-interacting serine/threonine-protein kinase 3 (Homo sapiens, UniProt Q9Y572). The experiment in a line: Inhibition of recombinant human RIPK3 expressed in baculovirus infected Sf9 insect cells using myelin basic protein as substrate by ADP-Glo assay. A general note: ADP-Glo turns the ADP formed in a reaction into a luminescent signal.
Data set [2] deals with T1, Receptor-interacting serine/threonine-protein kinase 1 (Homo sapiens, UniProt Q13546).
T1 sequence (Q13546 whole entry): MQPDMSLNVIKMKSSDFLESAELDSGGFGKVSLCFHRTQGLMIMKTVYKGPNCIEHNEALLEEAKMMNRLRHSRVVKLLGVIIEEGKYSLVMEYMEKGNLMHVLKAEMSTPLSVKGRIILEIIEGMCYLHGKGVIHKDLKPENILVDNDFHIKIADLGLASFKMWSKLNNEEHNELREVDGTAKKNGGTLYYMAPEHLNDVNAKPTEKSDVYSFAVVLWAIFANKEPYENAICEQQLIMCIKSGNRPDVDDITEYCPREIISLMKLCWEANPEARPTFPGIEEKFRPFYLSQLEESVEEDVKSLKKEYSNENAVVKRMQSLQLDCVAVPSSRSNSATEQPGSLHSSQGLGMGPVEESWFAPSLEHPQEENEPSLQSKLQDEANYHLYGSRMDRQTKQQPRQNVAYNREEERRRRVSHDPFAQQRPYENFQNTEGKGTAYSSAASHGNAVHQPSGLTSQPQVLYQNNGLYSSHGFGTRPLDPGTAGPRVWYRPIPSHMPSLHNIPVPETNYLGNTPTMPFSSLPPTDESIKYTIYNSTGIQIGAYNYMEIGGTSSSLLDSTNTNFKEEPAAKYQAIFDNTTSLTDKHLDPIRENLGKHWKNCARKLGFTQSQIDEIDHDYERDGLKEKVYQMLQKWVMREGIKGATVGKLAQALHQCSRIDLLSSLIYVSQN
The experiment in a line: (§1) Inhibition of recombinant human RIPK1 kinase domain (8 to 322 residues) using myelin basic protein as substrate measured after 120 mins by [gamma-32P]ATP based scintillation counting method.

For data set [3], the target named is T2, Receptor-interacting serine/threonine-protein kinase 1 (Homo sapiens) (UniProt Q13546).
T2 sequence (whole entry): T1 sequence (Q13546 whole entry)
The data set is described as §1.

Data set [4] concerns the target Dual specificity tyrosine-phosphorylation-regulated kinase 1A (Rattus norvegicus, UniProt Q63470). As to the kind of experiment: Inhibition of recombinant rat DYRK1A kinase domain (1 to 499 residues) expressed in bacterial expression system using KKISGRLSPIMTEQ as substrate by ADP-glo assay.
Data set [5] is described as follows: Cytotoxicity against human FADD-deficient Jurkat I 2.1 cells assessed as reduction in cell viability at >25 uM measured after 24 hrs by MTS assay. Format: cell-based. Particulars: jurkat i 2.1, 24 h. Background: Tetrazolium dyes change colour on reduction, which living cells bring about.
In data set [6] the target is T3, Serine/threonine-protein kinase haspin (Homo sapiens, UniProt Q8TF76).
T3 sequence (Q8TF76 whole entry): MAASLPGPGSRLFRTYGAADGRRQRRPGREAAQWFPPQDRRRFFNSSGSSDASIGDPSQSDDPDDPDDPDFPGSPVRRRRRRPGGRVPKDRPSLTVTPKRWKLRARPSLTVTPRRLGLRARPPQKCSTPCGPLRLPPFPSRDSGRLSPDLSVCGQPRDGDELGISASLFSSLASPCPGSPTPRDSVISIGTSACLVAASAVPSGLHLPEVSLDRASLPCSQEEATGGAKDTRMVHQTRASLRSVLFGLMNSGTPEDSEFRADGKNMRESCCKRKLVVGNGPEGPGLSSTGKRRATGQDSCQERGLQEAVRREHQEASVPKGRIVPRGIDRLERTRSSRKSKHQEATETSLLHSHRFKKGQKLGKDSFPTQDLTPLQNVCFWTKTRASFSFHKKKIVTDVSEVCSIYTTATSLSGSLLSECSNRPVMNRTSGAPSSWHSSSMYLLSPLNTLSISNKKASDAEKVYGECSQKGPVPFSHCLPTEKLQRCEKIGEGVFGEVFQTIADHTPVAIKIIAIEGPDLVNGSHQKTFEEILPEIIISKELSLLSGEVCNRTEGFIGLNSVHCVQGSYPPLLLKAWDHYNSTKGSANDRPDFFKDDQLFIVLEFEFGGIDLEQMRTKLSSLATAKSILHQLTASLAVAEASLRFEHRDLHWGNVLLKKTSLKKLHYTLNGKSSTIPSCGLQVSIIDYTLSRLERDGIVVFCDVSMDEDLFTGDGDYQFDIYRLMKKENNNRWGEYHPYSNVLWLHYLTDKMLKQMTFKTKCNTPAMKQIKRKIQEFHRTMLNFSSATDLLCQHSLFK
The experiment in a line: Inhibition of recombinant human HASPIN kinase domain (470 to 798 residues) expressed in bacterial expression system using histone H3(1-21) peptide as substrate by ADP-glo assay.

Data set [7] is described as follows: Cytotoxicity against human FADD-deficient Jurkat I 2.1 cells assessed as reduction in cell viability at 10 uM measured after 24 hrs by MTS assay. Format: cell-based. Particulars: jurkat i 2.1, 24 h.
Data set [8] has as its system Jurkat. The experiment in a line: Protection against TRAIL-induced apoptosis in human Jurkat assessed as increase in cell viability at 0.1 to 50 uM measured after 24 hrs by MTS assay. Type of data set: functional, cell-based. Particulars: dose 0.1-50 µM. The method in brief: (§2)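 Jurkat wild-type cells treated with TRAIL-Flag (20 ng/mL) or staurosporine (100 nM) together with increasing compound doses for 24 h; viability by MTS reduction as % of DMSO-treated cells; mean ± SD, n = 3.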

The subject of data set [9] is Jurkat. The experiment in a line: Protection against staurosporine-induced apoptosis in human Jurkat assessed as increase in cell viability at 0.1 to 50 uM measured after 24 hrs by MTS assay. Format: functional, cell-based. Particulars: dose 0.1-50 µM. Summed up:
as §2

Structures are written as SMILES. Activity calls are given as the source filed them. No cut-off for these calls is given here. Some results are limits rather than exact numbers.

Sequence of Receptor-interacting serine/threonine-protein kinase 3 (Q9Y572 whole entry): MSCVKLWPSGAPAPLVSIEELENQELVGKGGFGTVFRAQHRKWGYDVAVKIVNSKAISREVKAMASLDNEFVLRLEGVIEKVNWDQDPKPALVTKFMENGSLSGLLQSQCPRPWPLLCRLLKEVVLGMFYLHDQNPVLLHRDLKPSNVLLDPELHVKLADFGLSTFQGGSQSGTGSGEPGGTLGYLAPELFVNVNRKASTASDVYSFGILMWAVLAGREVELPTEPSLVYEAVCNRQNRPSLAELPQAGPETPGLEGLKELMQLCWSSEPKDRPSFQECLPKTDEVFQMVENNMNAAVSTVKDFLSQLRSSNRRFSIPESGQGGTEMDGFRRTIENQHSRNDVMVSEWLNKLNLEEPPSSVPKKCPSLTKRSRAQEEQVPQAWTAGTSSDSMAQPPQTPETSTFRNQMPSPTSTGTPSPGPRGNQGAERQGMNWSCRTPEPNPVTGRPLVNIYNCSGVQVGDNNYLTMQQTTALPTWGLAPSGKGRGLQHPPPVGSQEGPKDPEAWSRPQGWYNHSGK

As a reminder, the IC50 is the concentration that gives 50% inhibition. For the compound `CCCCNc1nc2ccc([N+](=O)[O-])cc2[nH]1`, the IC50 was above 10 µM in [1], 12.1 µM in data set [2], 1.8 µM in data set [4] and above 10 µM in data set [6]. In data set [3], the inhibition result was “Dose-dependent effect”. Moreover, the Activity result in data set [5] is on record as “Toxic”; in data set [7] it was “Non-Toxic”.
Consider `CCCCNc1nc2cc([N+](=O)[O-])ccc2s1`, for which the IC50 was above 10 µM in data set [1], 2.89 µM in data set [2], 2.21 µM in [4] and above 10 µM in [6]. Further, the outcome in the data set on Jurkat [8] and in the data set on Jurkat [9] was inactive. In addition, the inhibition result in data set [3] was “Dose-dependent effect”. The Activity entry in data set [7] is on record as “Non-Toxic”.
